Consider one molecule from ChEMBL document CHEMBL4811317, “Inhibitory activities of anthraquinone and xanthone derivatives against transthyretin amyloidogenesis” (Bioorg Med Chem, 2021).

As a reminder, the solubility is the dissolved amount per volume that the medium holds. A word on the fraction unbound: it is the share of the substance not bound to proteins or other matrix. What is called Cmax is the peak of the concentration-time curve. A word on the AUC(0-inf): it is total exposure, with the tail of the curve extrapolated. Lower therefore signals less exposure. For orientation: clearance means the rate of elimination divided by the concentration. The AUC(0-t) is the area under the concentration-time curve up to a stated or last time point. High values mean more exposure, low ones less exposure. In general, bioavailability refers to dose-corrected exposure relative to a reference, in per cent. Read a low bioavailability as little systemic uptake. For orientation: Tmax means the time at which the peak concentration occurs.

In brackets after ≈: the same amount, converted by molar mass. Activity calls are given as the source filed them. No cut-off for these calls is given here.

Data set [1] deals with Transthyretin (Homo sapiens) (UniProt P02766). Kind of data set: Binding affinity to TTR V30M mutant (unknown origin) expressed in Escherichia coli by isothermal titration calorimetry. (Isothermal titration calorimetry measures the heat released or taken up as one component is titrated into another.)
A short description of data set [2]: Metabolic stability in Sprague-Dawley rat liver microsomes assessed as residual rate at 1 uM preincubated for 5 mins followed by NADPH addition and measured after 30 mins by LC-MS/MS analysis. The data set is classed as ADME, Microsome. Particulars: time 35 min, read-out: Stabilty. In short, it runs like this:
(§1)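 Rat liver microsomes 0.2 mg/mL with 1 μM compound, 1 mM EDTA, 0.1 M phosphate pH 7.4; 5 min preincubation, then 1 mM NADPH (final) added, 30 min at 37 °C, 60 rpm. Quenched in cold acetonitrile/internal standard, supernatant by LC-MS/MS against time zero. CLint scaled with 44.8 mg protein/g liver, 40.0 g liver/kg. At least two technical replicates.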
A general note: Liver microsomes are a subcellular fraction often used to study metabolism.

A short description of data set [3]: Metabolic stability in Sprague-Dawley rat liver microsomes assessed as residual rate at 1 uM measured after 30 mins by LC-MS/MS analysis. Conditions: read-out: Stabilty. The data set is classed as ADME, Microsome.
Data set [4] is described as follows: Aqueous solubility of the compound in pH 1.2 JP1 fluid measured after 4 hrs ny HPLC-UV analysis. The data set is classed as physicochemical. In short, it runs like this: (§2)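 Test compound diluted from 10 mM DMSO stock 2:165 into JP 1st fluid (pH 1.2) or JP 2nd fluid (pH 6.8); mixed 4 h at 37 °C with rotation at 1000 rpm, then filtered through 0.45 μm PVDF by centrifugation. At least two technical replicates.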

Data set [5] is described as follows: Aqueous solubility of the compound in pH 6.8 JP2 fluid measured after 4 hrs by HPLC-UV analysis. The data set is classed as physicochemical. In short, it runs like this: as §2
Data set [6] can be described thus: Permeability of the compound at 10 uM measured after 4 hrs by PAMPA based LC-MS analysis. The data set is classed as ADME. Conditions: read-out: permeability. Summed up: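 PAMPA on pre-coated plates: donor 10 μM compound in 5% DMSO/0.1 M phosphate pH 6.4, acceptor 5% DMSO/0.1 M phosphate pH 7.4; 4 h at 37 °C without agitation. Donor, acceptor and initial donor solutions quantified by LC-MS/MS; recovery above 90%. Antipyrine, metoprolol, sulfasalazine as references. At least two technical replicates.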
(The PAMPA barrier holds no transporters, so it reflects passive diffusion.)

Data set [7] in a line: Intrinsic clearance in Sprague-Dawley rat liver microsomes at 1 uM preincubated for 5 mins followed by NADPH addition and measured after 30 mins by LC-MS/MS analysis. The data set is classed as ADME, Microsome. Particulars: time 35 min, read-out: CLH. In short, it runs like this: as §1
Data set [8] can be described thus: Protein binding in Sprague-Dawley rat plasma assessed as unbound fraction at 1 uM measured after 4 hrs by equilibrium dialysis assay. The data set is classed as ADME, cell-free. Summed up:
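Rat plasma spiked at 1 μM, equilibrium dialysis (8K MWCO) against 0.1 M phosphate pH 7.4 for 4 h at 37 °C, 1000 rpm. Unbound fraction = buffer/plasma concentration ratio. At least two technical replicates.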

Data set [9] in a line: Cmax in Sprague-Dawley rat at 0.1 mg/kg, iv measured up to 8 hrs by LC-MS/MS analysis. The data set is classed as ADME, organism-based. Set-up: route intravenous, dose 0.1 mg/kg, time <=8. Particulars: in vivo. In short, it runs like this:
(§3)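 Male Sprague Dawley rats (7 weeks old, n = 2) given compound in 10% DMSO/0.1 M phosphate pH 8.5, i.v. or p.o. Caudal-vein blood at 5 min (i.v.), 15, 30 min, 1, 2, 4, 8 h; plasma precipitated with acetonitrile/IS, LC-MS/MS. Non-compartmental analysis; bioavailability = AUC∞(p.o.)/AUC∞(i.v.).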

A short description of data set [10]: Elimination half life in Sprague-Dawley rat at 0.1 mg/kg, iv measured up to 8 hrs by LC-MS/MS analysis. The data set is classed as ADME, organism-based. Conditions: in vivo, read-out: beta t1/2 (converted). In short, it runs like this:
as §3

Data set [11] can be described thus: AUC infinity in Sprague-Dawley rat at 0.1 mg/kg, iv measured up to 8 hrs by LC-MS/MS analysis. The data set is classed as ADME, organism-based. Set-up: route intravenous, dose 0.1 mg/kg, time <=8. Particulars: in vivo.
Data set [12] is described as follows: Total clearance in Sprague-Dawley rat at 0.1 mg/kg, iv measured up to 8 hrs by LC-MS/MS analysis. Conditions: in vivo. The data set is classed as ADME, organism-based. In short, it runs like this:
as §3

The nature of data set [13]: Volume of distribution at steady state in Sprague-Dawley rat at 0.1 mg/kg, iv measured up to 8 hrs by LC-MS/MS analysis. The data set is classed as ADME, organism-based. Particulars: in vivo, read-out: Vdss. In short, it runs like this:
as §3

The nature of data set [14]: AUC (0 to 8 hrs) in Sprague-Dawley rat at 0.1 mg/kg, iv measured up to 8 hrs by LC-MS/MS analysis. The arrangement: route intravenous, dose 0.1 mg/kg, time <=8. The data set is classed as ADME, organism-based. Conditions: in vivo.
The nature of data set [15]: Bioavailability in Sprague-Dawley rat at 0.1 mg/kg, iv measured up to 8 hrs by LC-MS/MS analysis. The data set is classed as ADME, organism-based. Particulars: in vivo. In short, it runs like this: as §3
Data set [16] can be described thus: Cmax in Sprague-Dawley rat at 0.1 mg/kg, po measured up to 8 hrs by LC-MS/MS analysis. The data set is classed as ADME, organism-based. The arrangement: route oral, dose 0.1 mg/kg, time <=8. Particulars: in vivo. Summed up:
as §3

The nature of data set [17]: Tmax in Sprague-Dawley rat at 0.1 mg/kg, po measured up to 8 hrs by LC-MS/MS analysis. The data set is classed as ADME, organism-based. Particulars: in vivo. In short, it runs like this:
as §3

Data set [18] is described as follows: AUC (0 to 8 hrs) in Sprague-Dawley rat at 0.1 mg/kg, po measured up to 8 hrs by LC-MS/MS analysis. The data set is classed as ADME, organism-based. Set-up: route oral, dose 0.1 mg/kg, time <=8. Particulars: in vivo.

Regarding `O=C(O)c1ccc2nc(-c3cc(Cl)cc(Cl)c3)oc2c1`, the outcome in data set [1] was Active. Moreover, the remaining at 0.5 h, 1 µM in data set [2] and in [3] was 88% in each case. Also, the solubility at 4 h in [4] was 0.088 µM (≈ 0.0271 µg/mL); in [5] it was more than 100 µM. In addition, in data set [6], the Papp at 4 h, 10 µM was more than 50 ×10⁻⁶ cm/s. Besides, the CLint scaled at 1 µM in [7] came out at 38.7 mL/min/kg. Further, the unbound share (fraction unbound) at 4 h, 1 µM in data set [8] came out at 0.0051. In addition, the Cmax in data set [9] worked out at 537 ng/mL; in [16], 163 ng/mL. Besides, the half-life in [10] is 12 h. This molecule came in with an AUC(0-inf) in data set [11] of 4330 ng·h/mL. Moreover, the clearance in [12] is 0.383 mL/min/kg. The Vd in data set [13] amounted to 0.375 L/kg. In addition, the exposure AUC(0-t) in data set [14] amounted to 1710 ng·h/mL; in [18], 956 ng·h/mL. Also, in data set [15], the bioavailability came out at 55.8%. In addition, in data set [17], the time to peak (Tmax) was found to be 8 h.
